Results collected from several papers.
Compare with care: the assays were run in different laboratories.
Read-out: cell growth or viability

For `CCn1c2ccccc2c2cc(C3CC(c4cc5cccc(OC)c5oc4=O)=NN3c3cccc(Cl)c3)ccc21` (centres unmarked), the IC50 was 24.2 µM (NRK-52E; MTT; 24 h).
For `C/C(=N\NC(=O)c1cccc(S(=O)(=O)N2CCN(C)CC2)c1)c1cc(Cl)ccc1O`, the EC50 was 0.285 µM (MOLM-13; resazurin; 96 h).
With `CC(C)n1cc(C(c2ccc(/C=C/C(=O)O)s2)c2cn(C(C)C)c3ccccc23)c2ccccc21` the inhibition was 12% (KG-1; 5 µM; 48 h).
`COc1cccc(Oc2ccccc2NC(=O)CNC(=O)c2cccc3ccccc23)c1` gave a GI50 of 17 µM (Malme-3M; SRB; 48 h).
`CN1CCN(C(=O)[C@H](CCCN[C@@H]2C[C@H]2c2ccc(F)cc2)NC(=O)c2ccc(-n3ccnn3)cc2)CC1` has an EC50 of 0.00538 µM (MOLM-13; resazurin; 96 h).
With `CCn1c2ccccc2c2cc(C3CC(c4cc5cccc(OC)c5oc4=O)=NN3C(N)=O)ccc21` (centres unmarked) the IC50 was 40.3 µM (NRK-52E; MTT; 24 h).
The GI50 of `COc1cc(-c2ccc(-c3ccc(C(=N)N)nc3)s2)cc(OC)c1OC` is reported as 1.53 µM (Malme-3M; SRB).
`Cn1cc(C(c2ccc(C(=O)O)cc2)c2cn(C)c3ccccc23)c2ccccc21` has an inhibition of 25% (KG-1; 20 µM; 48 h).
`COc1ccc(-c2ccc(-c3ccc(C(=N)N)nc3)s2)cc1Cl` has a GI50 of 1.78 µM (Malme-3M; SRB).
With `Cn1cc(C(c2ccc(/C=C/C(=O)O)s2)c2cn(C)c3ccccc23)c2ccccc21` the inhibition was 7% (KG-1; 20 µM; 48 h).
For `COc1ccccc1S(=O)(=O)Nc1ccc2c(c1)CN(C)C(=O)N2`, the GI50 was 10 µM (PL-21; ATP luminescence).
